Results pooled from the literature.
ache: Acetylcholinesterase (ache, Electrophorus electricus, UniProt O42275)
ADORA1: Adenosine receptor A1 (ADORA1, Homo sapiens, UniProt P30542)
CARM1: Histone-arginine methyltransferase CARM1 (CARM1, Homo sapiens, UniProt Q86X55)

SMILES	target	assay	test system	conditions	inhibition [%]
COc1cc2c(cc1OC)C(=O)N(CC1CCN(CC3CCNC3)CC1)C2 (centres unmarked)	ache	enzyme activity, inhibitor	–	1 µM	4.86
COc1cc(NC(C)=O)c(Cl)cc1C(=O)Nc1nccs1	ADORA1	cell-free assay	–	10 µM	25.2
COc1cc2c(cc1OC)C(=O)N(CC1CCN(Cc3cccnc3)CC1)C2	ache	enzyme activity, inhibitor	–	1 µM	-0.52
O=C(c1ccc(F)cc1)N(Cc1ccccc1)C1CCCCC1	ADORA1	cell-free assay	–	10 µM	8
COc1ccc2[nH]cc(/C=C/c3ccc(O)cc3)c2c1	Amyloid-beta precursor protein, monomer (APP, Homo sapiens, UniProt P05067)	amyloid aggregation, inhibitor, fluorescence	–	25 µM	44
O[C@@H]1[C@H](O)CO[C@H]1n1cnc2c(NCc3cccc(I)c3)nc(Cl)nc21	ADORA1	ligand displacement, radioligand	–	10 µM, cell membranes	< 10
O=C(NC1C2CCN(CC2)C1Cc1cccnc1)c1cc2ccccc2o1 (centres unmarked)	5-hydroxytryptamine receptor 3A (Htr3a, Mus musculus, UniProt P23979)	ligand displacement, radioligand	–	10 µM	59
O[C@@H]1[C@H](O)CO[C@H]1n1cnc2c(NCc3cccc(F)c3)nc(Cl)nc21	ADORA1	ligand displacement, radioligand	–	10 µM, cell membranes	10
C1=CSC(=C2SC=CS2)S1	Ubiquitin carboxyl-terminal hydrolase 5 (USP5, Homo sapiens, UniProt P45974)	enzyme activity, inhibitor	–	17 µM	54
O=C1N=C(N2CCCCN2)S/C1=C\c1ccc(F)cc1O	Neuromedin-K receptor (TACR3, Homo sapiens, UniProt P29371)	ligand displacement, radioligand	–	10 µM	< 10
COc1cc2c(cc1OC)C(=O)N(CC1CCN(Cc3ccccc3)CC1)C2	ache	enzyme activity, inhibitor	–	1 µM	20.4
CCN(c1cc(C#CCN2CCOCC2)cc(C(=O)NCc2c(C)cc(C)[nH]c2=O)c1C)[C@H]1CC[C@H](N(C)CCOC)CC1	CARM1	enzyme activity, inhibitor	–	1 µM	-3
COc1cc2c(cc1OC)C(=O)N(CC1CCNCC1)C2	ache	enzyme activity, inhibitor	–	1 µM	2.49
Nc1ncnc2c1ncn2[C@@H]1O[C@H](CSCCNC(=O)NCc2ccccc2)[C@@H](O)[C@H]1O	CARM1	enzyme activity, inhibitor, radiometric	–	10 µM	> 95
CC/C(=N\NC(=O)NCc1cccc(O)c1)c1ccc(O)c(C)c1O	Ribosomal protein S6 kinase beta-2 (RPS6KB2, Homo sapiens, UniProt Q9UBS0)	enzyme activity, inhibitor	–	0.1 µM	22.7
O[C@@H]1[C@H](O)CO[C@H]1n1cnc2c(NCc3cccc(Br)c3)nc(Cl)nc21	ADORA1	ligand displacement, radioligand	–	10 µM, cell membranes	< 10
COc1cc2c(cc1OC)C(=O)N(Cc1cccc(N3CCCCC3)n1)C2	ache	enzyme activity, inhibitor	–	1 µM	18.8
CCN1CCN(Cc2ccc(NC(=O)c3ccc(C)c(Oc4ccnc5[nH]ccc45)c3)cc2C(F)(F)F)CC1	Serine/threonine-protein kinase/endoribonuclease IRE1 (ERN1, Homo sapiens, UniProt O75460)	target engagement in cells, inhibitor, chemoproteomics	Huh-7	1 µM	-16.7
c1cc2cc(C3=NCCN3)ccc2cc1C1=NCCN1	Rac GTPase-activating protein 1 (Homo sapiens, UniProt Q9H0H5)	enzyme activity, inhibitor, ADP detection	–	10 µM	50.4
COc1cc2c(cc1OC)C(=O)N(Cc1ccncc1)C2	ache	enzyme activity, inhibitor	–	1 µM	2.62
